Source: ChEMBL document CHEMBL4364284, “Design, Synthesis, and Efficacy Testing of Nitroethylene- and 7-Nitrobenzoxadiazol-Based Flavodoxin Inhibitors against Helicobacter pylori Drug-Resistant Clinical Strains and in Helicobacter pylori-Infected Mice” (J Med Chem, 2019)
Values after ≈ are worked out from the molar mass of the structure shown. Active and inactive are the calls of the source. The rule behind the calls is not given here.

Key:
[1] = Cytotoxicity against human HeLa cells assessed as reduction in cell viability by XTT assay; type: cell-based; conditions: read-out: MCC50
Procedure, shortened: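 HeLa cells grown in DMEM with 10% FBS, penicillin and streptomycin at 37 °C, 5% CO2; 30 000 cells/well. XTT viability read at 450 and 650 nm. MCC50 (50% lysis) came from viability-versus-concentration curves. Two experiments, each in triplicate.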

[2] = biological target: T1, Flavodoxin (Helicobacter pylori (strain ATCC 700392 / 26695) (Campylobacter pylori)) (UniProt O25776); assay: Inhibition of flavodoxin in Helicobacter pylori SS1 assessed as reduction in bacterial growth measured after 48 hrs by resazurin staining-based microdilution method
T1 sequence (whole entry): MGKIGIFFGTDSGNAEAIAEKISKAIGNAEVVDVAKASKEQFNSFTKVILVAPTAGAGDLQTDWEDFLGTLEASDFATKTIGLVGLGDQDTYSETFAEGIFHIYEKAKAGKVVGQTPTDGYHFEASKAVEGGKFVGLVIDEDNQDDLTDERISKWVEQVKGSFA
Procedure, shortened: (§1)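 Broth microdilution in brain heart infusion with 4% FBS. Inoculum diluted to OD600 0.01. Two-fold dilutions from a DMSO stock cover 64–0.031 μg/mL, with DMSO ≤1% v/v. Incubated 48 h at 37 °C under microaerophilic conditions. MIC is the lowest concentration giving complete growth inhibition, read by resazurin colour change and confirmed by spotting on blood agar. Run twice in triplicate.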

[3] = biological target: T1, Flavodoxin (Helicobacter pylori (strain ATCC 700392 / 26695) (Campylobacter pylori)); assay: Inhibition of flavodoxin in Mnz-resistant Helicobacter pylori NCTC 11637 ATCC 43504 assessed as reduction in bacterial growth measured after 48 hrs by resazurin staining-based microdilution method; conditions: Helicobacter pylori NCTC 11637 = CCUG 17874 = ATCC 43504; procedure, shortened: as §1
[4] = biological target: T1, Flavodoxin (Helicobacter pylori (strain ATCC 700392 / 26695) (Campylobacter pylori)); assay: Inhibition of flavodoxin in Helicobacter pylori ATCC 700392 26695 assessed as reduction in bacterial growth measured after 48 hrs by resazurin staining-based microdilution method; conditions: Helicobacter pylori 26695; procedure, shortened: as §1
[5] = Therapeutic index, ratio of MCC50 for human HeLa cells to MIC for inhibition of flavodoxin in Helicobacter pylori SS1 assessed as reduction in bacterial growth; type: toxicity; conditions: HeLa cells versus Helicobacter pylori SS1, read-out: TI
Procedure, shortened: (§2)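 TI is MCC50/MIC. For MCC50, HeLa cells (30 000/well, DMEM with 10% FBS) were exposed to compound at 25–1000 μM final. Viability by XTT at 450/650 nm; MCC50 is the concentration giving 50% lysis from viability curves. Run twice in triplicate.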

[6] = Therapeutic index, ratio of MCC50 for human HeLa cells to MIC for inhibition of flavodoxin in Mnz-resistant Helicobacter pylori NCTC 11637 ATCC 43504 assessed as reduction in bacterial growth; type: toxicity; conditions: read-out: TI; procedure, shortened: as §2
[7] = Therapeutic index, ratio of MCC50 for human HeLa cells to MIC for inhibition of flavodoxin in Helicobacter pylori ATCC 700392 26695 assessed as reduction in bacterial growth; type: toxicity; conditions: HeLa cells versus Helicobacter pylori ATCC 700392 26695, read-out: TI; procedure, shortened: as §2
[8] = Toxicity in NMRI mouse infected with Helicobacter pylori SS1 assessed as change in body weight at 10 to 20 mg/100g, po administered daily via gavage for 8 days starting from 1 week post-infection; type: organism-based; conditions: in vivo
Procedure, shortened: (§3)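 Female 6-week-old SPF NMRI mice infected orogastrically with Hp SS1 on days 1 and 3. Compound in 5–10% DMSO/olive oil (100 μL) given by daily oral gavage for 8 days from day 8. Body weight and appetite were monitored during treatment; infected controls received vehicle alone.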

[9] = Toxicity in NMRI mouse infected with Helicobacter pylori SS1 assessed as change in appetite at 10 to 20 mg/100g, po administered daily via gavage for 8 days starting from 1 week post-infection; type: organism-based; conditions: in vivo; procedure, shortened: as §3
[10] = Toxicity in NMRI mouse assessed as change in body weight at 10 to 20 mg/100g, po administered daily via gavage for 8 days; type: organism-based; conditions: in vivo, 192 h
[11] = biological target: T1, Flavodoxin (Helicobacter pylori (strain ATCC 700392 / 26695) (Campylobacter pylori)); assay: Binding affinity to Helicobacter pylori flavodoxin by thermal upshift assay
[12] = biological target: T1, Flavodoxin (Helicobacter pylori (strain ATCC 700392 / 26695) (Campylobacter pylori)); assay: Binding affinity to Helicobacter pylori flavodoxin by isothermal titration calorimetric method
Escherichia coli = assay: Effect on growth of Escherichia coli DH5[alpha] after 48 hrs by resazurin-dye based microdilution assay; type: organism-based
Staphylococcus aureus = assay: Effect on growth of Staphylococcus aureus ATCC 1228 after 48 hrs by resazurin-dye based microdilution assay; type: organism-based
[13] = Therapeutic index, ratio of MCC50 for human HeLa cells to MIC for inhibition of flavodoxin in metronidazole-resistant Helicobacter pylori isolate 1 assessed as reduction in bacterial growth; type: toxicity; conditions: read-out: TI; procedure, shortened: as §2
[14] = Therapeutic index, ratio of MCC50 for human HeLa cells to MIC for inhibition of flavodoxin in metronidazole-resistant Helicobacter pylori isolate 2 assessed as reduction in bacterial growth; type: toxicity; conditions: read-out: TI; procedure, shortened: as §2
[15] = Therapeutic index, ratio of MCC50 for human HeLa cells to MIC for inhibition of flavodoxin in metronidazole-resistant Helicobacter pylori isolate 3 assessed as reduction in bacterial growth; type: toxicity; conditions: read-out: TI; procedure, shortened: as §2
[16] = Therapeutic index, ratio of MCC50 for human HeLa cells to MIC for inhibition of flavodoxin in clarithromycin/metronidazole-resistant Helicobacter pylori isolate 4 assessed as reduction in bacterial growth; type: toxicity; conditions: read-out: TI; procedure, shortened: as §2
[17] = Therapeutic index, ratio of MCC50 for human HeLa cells to MIC for inhibition of flavodoxin in rifampicin-resistant Helicobacter pylori isolate 5 assessed as reduction in bacterial growth; type: toxicity; conditions: read-out: TI; procedure, shortened: as §2
[18] = Therapeutic index, ratio of MCC50 for human HeLa cells to MIC for inhibition of flavodoxin in clarithromycin/metronidazole-resistant Helicobacter pylori isolate 6 assessed as reduction in bacterial growth; type: toxicity; conditions: read-out: TI; procedure, shortened: as §2
[19] = Stability of the compound in DMSO-d6 at pH 1 incubated for 19 hrs under shaking condition by 1H-NMR analysis; type: physicochemical; conditions: pH 1, 19 h
Helicobacter pylori = assay: Antibacterial activity against Helicobacter pylori SS1 infected in NMRI mouse assessed as bacterial eradication at 20 mg/100g, po administered daily via gavage for 8 days starting from 1 week post-infection and measured 8 days post-last dose; type: functional, organism-based
Procedure, shortened: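 Female 6-week-old SPF NMRI mice, 7 per condition, infected orogastrically on days 1 and 3 with 100 μL Hp SS1 (5 × 10^8 CFU/mL). From day 8, compound given daily by oral gavage for 8 days in 100 μL of 5–10% DMSO/95–90% olive oil. Sacrificed day 24; stomach homogenate CFU/g counted after 5 days microaerophilic culture at 37 °C. Infected vehicle-treated controls; Mann-Whitney U and unpaired t tests, p ≤ 0.05.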

[20] = biological target: T1, Flavodoxin (Helicobacter pylori (strain ATCC 700392 / 26695) (Campylobacter pylori)); assay: Inhibition of flavodoxin in metronidazole-resistant Helicobacter pylori isolate 1 assessed as reduction in bacterial growth measured after 48 hrs by resazurin staining-based microdilution method
Procedure, shortened: (§4)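 Clinical isolates from gastric biopsies of patients who failed ≥2 therapies; resistance classified by EUCAST breakpoints. […] Read by resazurin colour change as the lowest concentration giving complete growth inhibition.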

[21] = biological target: T1, Flavodoxin (Helicobacter pylori (strain ATCC 700392 / 26695) (Campylobacter pylori)); assay: Inhibition of flavodoxin in metronidazole-resistant Helicobacter pylori isolate 2 assessed as reduction in bacterial growth measured after 48 hrs by resazurin staining-based microdilution method; procedure, shortened: as §4
[22] = biological target: T1, Flavodoxin (Helicobacter pylori (strain ATCC 700392 / 26695) (Campylobacter pylori)); assay: Inhibition of flavodoxin in clarithromycin/metronidazole-resistant Helicobacter pylori isolate 4 assessed as reduction in bacterial growth measured after 48 hrs by resazurin staining-based microdilution method; procedure, shortened: as §4
[23] = biological target: T1, Flavodoxin (Helicobacter pylori (strain ATCC 700392 / 26695) (Campylobacter pylori)); assay: Inhibition of flavodoxin in clarithromycin/metronidazole-resistant Helicobacter pylori isolate 6 assessed as reduction in bacterial growth measured after 48 hrs by resazurin staining-based microdilution method

SMILES | CC50 [1] [µM] | MIC [2] [µM] | MIC [3] [µM] | MIC [4] [µM] | selectivity ratio [5] | selectivity ratio [6] | selectivity ratio [7] | Activity [11] | Activity [12] | Activity (Escherichia coli) | Activity (Staphylococcus aureus) | selectivity ratio [13] | selectivity ratio [14] | selectivity ratio [15] | selectivity ratio [16] | selectivity ratio [17] | selectivity ratio [18] | also measured
NCCc1ccccc1 [PHENETHYLAMINE] | > 1000 | 132 (≈ 16 µg/mL) | 66 (≈ 8 µg/mL) | 66 (≈ 8 µg/mL) | > 7.6 | > 15 | > 15 | Active | Active | Non-Toxic | Non-Toxic | – | – | – | – | – | – | Activity [8]: Non-Toxic; Activity [9]: Non-Toxic; Activity [10]: Non-Toxic
O/N=C/Cc1cc(C(F)(F)F)cc(C(F)(F)F)c1 | > 500 | 236 (≈ 64 µg/mL) | 59 (≈ 16 µg/mL) | 118 (≈ 32 µg/mL) | > 2.1 | > 8.5 | > 4.2 | Active | Active | Non-Toxic | Non-Toxic | 4.2 | 4.2 | 4.2 | 34 | 4.2 | 4.2 | –
COc1ccc(CS(=O)(=O)c2ccc(N)c3nonc23)cc1 | > 1000 | 100 (≈ 31.9 µg/mL) | 100 (≈ 31.9 µg/mL) | 100 (≈ 31.9 µg/mL) | > 10 | > 10 | > 10 | Active | Active | Non-Toxic | Non-Toxic | 10 | 10 | 20 | 20 | 10 | 10 | –
COc1ccc(C2(C)SCc3cc(C)c(C)cc3CS2)cc1 | – | 6.1 (≈ 2.02 µg/mL) | 3 (≈ 0.992 µg/mL) | 3 (≈ 0.992 µg/mL) | – | – | – | Active | Active | – | – | – | – | – | – | – | – | Stability [19]: Stable
Cc1ncc(N)n1CCO | > 1000 | > 453 | 227 (≈ 32 µg/mL) | 453 (≈ 64 µg/mL) | – | > 4.4 | > 2.2 | Active | Active | Non-Toxic | Non-Toxic | – | – | – | – | – | – | –
O=[N+]([O-])C1=Cc2cc(Cl)cc(Cl)c2OC1c1ccc(F)cc1 (stereo not drawn) | – | 0.37 (≈ 0.126 µg/mL) | 0.37 (≈ 0.126 µg/mL) | 0.37 (≈ 0.126 µg/mL) | – | – | – | Active | Active | – | – | – | – | – | – | – | – | –
COc1ccc(CSc2ccc([N+](=O)[O-])c3nonc23)cc1 | – | 0.78 (≈ 0.248 µg/mL) | 1.6 (≈ 0.508 µg/mL) | 6.3 (≈ 2 µg/mL) | – | – | – | Active | Active | – | – | – | – | – | – | – | – | Stability [19]: Stable
COc1ccc(C[S+]([O-])c2ccc([N+](=O)[O-])c3nonc23)cc1 (stereo not drawn) | 179 | 12 (≈ 4 µg/mL) | 6 (≈ 2 µg/mL) | 6 (≈ 2 µg/mL) | 15 | 30 | 30 | Active | Active | Non-Toxic | Non-Toxic | – | – | – | – | – | – | –
O=[N+]([O-])CCc1ccccc1 | > 1000 | 212 (≈ 32 µg/mL) | 212 (≈ 32 µg/mL) | 106 (≈ 16 µg/mL) | > 4.7 | > 4.7 | > 9.4 | Active | Active | Non-Toxic | Non-Toxic | 4.7 | 4.7 | 4.7 | 605 | 4.7 | 4.7 | –
Cc1ncc([N+](=O)[O-])n1CCO [METRONIDAZOLE] | > 1000 | 2.9 (≈ 0.496 µg/mL) | 187 (≈ 32 µg/mL) | 12 (≈ 2.05 µg/mL) | > 345 | > 5.3 | > 83 | Active | Active | Non-Toxic | Non-Toxic | – | – | – | – | – | – | –
O=[N+]([O-])CCc1cc(C(F)(F)F)cc(C(F)(F)F)c1 | > 1000 | 223 (≈ 64 µg/mL) | 56 (≈ 16.1 µg/mL) | 56 (≈ 16.1 µg/mL) | > 4.5 | > 18 | > 18 | Active | Active | Non-Toxic | Non-Toxic | 9 | 9 | 9 | 9 | 9 | 9 | Activity [8]: Non-Toxic; Activity [9]: Non-Toxic; Activity [10]: Non-Toxic; Activity (Helicobacter pylori): Active
COc1ccc(CSc2ccc(N)c3nonc23)cc1 | – | 13.9 (≈ 3.99 µg/mL) | 27.8 (≈ 7.99 µg/mL) | 27.8 (≈ 7.99 µg/mL) | – | – | – | Active | Active | – | – | – | – | – | – | – | – | inhibition [20]: Active; inhibition [21]: Active; inhibition [22]: Active; inhibition [23]: Active; Stability [19]: Stable
ONCCc1ccccc1 | > 1000 | > 233 | > 233 | > 233 | – | – | – | Active | Active | Non-Toxic | Non-Toxic | – | – | – | – | – | – | –
